According to ChEMBL document CHEMBL4725387, “Synthesis and pharmacological evaluation of piperidine (piperazine)-amide substituted derivatives as multi-target antipsychotics” (Bioorg Med Chem Lett, 2020):
Calls of active or inactive are those of the source. The calls are words filed in the database; no cut-off is given here.

What was measured:
Rattus norvegicus [1] = assay: Memory enhancement effect in rat assessed as increase in total exploratory time for novel objects at 0.1 to 0.3 mg/kg, po administered 1 hr prior to acquisition trial and measured after 24 hrs by novel object recognition test; assay type: functional, organism-based; details: dose mg/kg 0.1-0.3, time 25.0 hrs
[2] = AUC (0 to t) in rat at 3 mg/kg, iv; assay type: ADME, organism-based; parameters: dose 3 mg/kg; details: in vivo
How it was run: (§1)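 Male rats, n = 6 per group, given a single intravenous dose of 3 mg/kg. PK parameters taken from serum concentration–time profiles: t1/2, AUC0-t, AUC0-∞, clearance.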

[3] = Half life in rat at 10 mg/kg, po; assay type: ADME, organism-based; details: in vivo
How it was run: (§2)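 Male rats, n = 6 per group, given a single oral dose of 10 mg/kg. PK parameters taken from serum concentration–time profiles: Cmax, Tmax, t1/2, AUC0-t, AUC0-∞, CL/F, F%.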

[4] = AUC (0 to infinity) in rat at 3 mg/kg, iv; assay type: ADME, organism-based; parameters: route intravenous, time infinity, dose 3 mg/kg; details: in vivo; how it was run: as §1
[5] = target: T1, Adrenergic receptor alpha-1 (Homo sapiens, UniProt P35348+P25100+P35368); assay: Binding affinity to alpha1 adrenergic receptor (unknown origin); assay type: protein assay
T1 sequence (P35348 whole entry): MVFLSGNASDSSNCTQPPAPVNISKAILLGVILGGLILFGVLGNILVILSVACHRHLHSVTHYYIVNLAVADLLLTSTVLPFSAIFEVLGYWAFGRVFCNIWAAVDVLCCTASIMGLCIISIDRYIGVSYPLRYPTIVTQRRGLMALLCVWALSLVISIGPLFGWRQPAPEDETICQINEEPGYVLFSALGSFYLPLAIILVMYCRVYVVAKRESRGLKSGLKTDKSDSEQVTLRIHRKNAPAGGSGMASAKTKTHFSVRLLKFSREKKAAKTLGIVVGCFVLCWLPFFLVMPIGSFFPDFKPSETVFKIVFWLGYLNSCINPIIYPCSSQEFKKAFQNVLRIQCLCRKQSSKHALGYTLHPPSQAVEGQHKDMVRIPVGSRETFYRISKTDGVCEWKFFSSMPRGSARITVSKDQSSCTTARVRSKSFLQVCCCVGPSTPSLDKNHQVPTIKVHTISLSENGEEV
T1 sequence (P25100 whole entry): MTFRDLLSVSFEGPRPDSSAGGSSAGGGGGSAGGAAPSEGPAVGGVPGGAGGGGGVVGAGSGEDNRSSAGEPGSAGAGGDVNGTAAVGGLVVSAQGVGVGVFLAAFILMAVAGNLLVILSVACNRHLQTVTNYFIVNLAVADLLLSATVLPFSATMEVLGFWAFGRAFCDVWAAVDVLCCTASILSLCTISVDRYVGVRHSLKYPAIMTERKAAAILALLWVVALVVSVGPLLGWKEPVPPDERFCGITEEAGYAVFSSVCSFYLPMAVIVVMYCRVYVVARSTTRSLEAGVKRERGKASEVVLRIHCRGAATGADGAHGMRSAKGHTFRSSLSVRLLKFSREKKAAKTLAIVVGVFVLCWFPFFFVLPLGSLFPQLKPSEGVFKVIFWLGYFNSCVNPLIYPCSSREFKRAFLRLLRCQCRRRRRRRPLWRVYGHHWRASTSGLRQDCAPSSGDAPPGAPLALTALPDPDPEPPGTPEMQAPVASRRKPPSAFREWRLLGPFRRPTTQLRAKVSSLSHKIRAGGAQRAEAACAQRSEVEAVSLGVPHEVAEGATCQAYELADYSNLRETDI
T1 sequence (P35368 whole entry): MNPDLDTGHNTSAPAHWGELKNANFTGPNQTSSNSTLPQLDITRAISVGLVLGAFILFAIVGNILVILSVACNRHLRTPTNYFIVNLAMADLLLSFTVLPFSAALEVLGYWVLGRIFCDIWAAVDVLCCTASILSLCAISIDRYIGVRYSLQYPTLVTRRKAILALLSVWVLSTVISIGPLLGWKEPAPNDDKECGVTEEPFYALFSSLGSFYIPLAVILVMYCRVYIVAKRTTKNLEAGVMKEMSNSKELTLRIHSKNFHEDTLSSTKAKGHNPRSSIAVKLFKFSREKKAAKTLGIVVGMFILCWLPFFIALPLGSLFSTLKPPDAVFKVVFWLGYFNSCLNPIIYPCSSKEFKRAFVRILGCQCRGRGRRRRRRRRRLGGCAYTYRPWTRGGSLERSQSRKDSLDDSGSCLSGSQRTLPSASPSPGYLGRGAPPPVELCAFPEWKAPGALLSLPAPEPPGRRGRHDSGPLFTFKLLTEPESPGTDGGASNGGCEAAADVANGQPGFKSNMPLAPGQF

[6] = Oral bioavailability in rat at 10 mg/kg; assay type: ADME, organism-based; details: in vivo; how it was run: as §2
[7] = […] in rat at 3 mg/kg, iv; assay type: ADME, organism-based; details: in vivo; how it was run: as §1
Rattus norvegicus [8] = assay: Antipsychotic activity in po dosed rat assessed as suppression in conditioned avoidance response measured after 90 mins by CAR test; assay type: functional
How it was run: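 Rat conditioned avoidance responding tested 90 min after a single oral dose of 0.05, 0.15, 0.45 or 1.35 mg/kg in 30% PEG 400. n = 10 per group. Mean ± SEM, compared with vehicle (P < 0.05). ED50 reported.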

[9] = Therapeutic index, ratio of ED50 for induction of catalepsy in po dosed mouse to ED50 for antipsychotic activity in po dosed mouse assessed as reduction in MK-801-induced hyperlocomotor activity; assay type: toxicity, organism-based; details: in vivo, read-out: Ratio ED50
How it was run: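 Therapeutic index is the catalepsy ED50 divided by the efficacy ED50 from the apomorphine climbing or MK-801 hyperactivity model. All were oral dosing in mice, vehicle 30% PEG 400.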

[10] = target: T2, 5-hydroxytryptamine receptor 2C (Homo sapiens, UniProt P28335); assay: Binding affinity to 5HT2C receptor (unknown origin)
T2 sequence (P28335 whole entry): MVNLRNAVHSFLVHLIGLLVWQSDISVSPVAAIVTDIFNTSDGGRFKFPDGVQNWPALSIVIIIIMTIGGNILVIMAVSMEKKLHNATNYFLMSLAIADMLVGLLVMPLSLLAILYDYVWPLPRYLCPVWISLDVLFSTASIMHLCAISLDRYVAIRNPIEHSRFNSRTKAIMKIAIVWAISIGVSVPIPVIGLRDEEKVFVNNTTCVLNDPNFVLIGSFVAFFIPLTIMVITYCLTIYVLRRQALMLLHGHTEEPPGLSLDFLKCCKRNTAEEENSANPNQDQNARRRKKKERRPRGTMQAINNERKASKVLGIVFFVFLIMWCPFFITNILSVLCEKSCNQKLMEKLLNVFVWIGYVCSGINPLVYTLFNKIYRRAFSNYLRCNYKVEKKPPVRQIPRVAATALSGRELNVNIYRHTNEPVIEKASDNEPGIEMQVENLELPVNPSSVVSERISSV
How it was run: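 Radioligand displacement binding. Ki is the mean ± SEM of three experiments.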

Histamine H1 receptor = Histamine H1 receptor (Homo sapiens, UniProt P35367); assay: Binding affinity to H1 receptor (unknown origin); assay type: ADME
Mus musculus = assay: Antipsychotic activity in po dosed mouse assessed as reduction in MK-801-induced hyperlocomotor activity; assay type: functional
How it was run: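 Mice hyperactivity induced by MK-801 0.3 mg/kg sc, locomotor activity recorded. Oral dosing at 0.01–1.0 mg/kg (five doses) in 30% PEG 400. ED50 reported with 95% confidence limits.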

Histamine H1 receptor, sequence (P35367 whole entry): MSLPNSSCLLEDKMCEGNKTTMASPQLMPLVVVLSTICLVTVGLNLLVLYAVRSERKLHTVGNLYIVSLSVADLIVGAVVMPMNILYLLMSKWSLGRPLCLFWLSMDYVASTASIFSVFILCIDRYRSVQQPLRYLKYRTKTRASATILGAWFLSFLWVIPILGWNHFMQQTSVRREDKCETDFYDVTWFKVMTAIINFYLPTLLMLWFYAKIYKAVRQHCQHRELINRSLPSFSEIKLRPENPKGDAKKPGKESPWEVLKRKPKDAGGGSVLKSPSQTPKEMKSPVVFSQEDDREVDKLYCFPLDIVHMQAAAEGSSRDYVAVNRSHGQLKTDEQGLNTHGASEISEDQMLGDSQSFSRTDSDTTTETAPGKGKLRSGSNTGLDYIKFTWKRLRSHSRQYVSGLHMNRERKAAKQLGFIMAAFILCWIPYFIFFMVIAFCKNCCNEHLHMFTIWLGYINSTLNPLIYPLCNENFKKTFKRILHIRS

AUC(0-t) [2]: 879 ng·h/mL
half-life [3]: 200 min
AUC [4]: 931.48 ng·h/mL
Ki [5]: 3.296 µM
F [6]: 31.04%
CL/F [7]: 3.22 mL/h
Ki [10]: 1990 nM
Ki (Histamine H1 receptor): 2140 nM
SMILES: CC(=O)Nc1ccc(OCCCN2CCC(c3noc4cc(F)ccc34)CC2)cc1
Activity (Rattus norvegicus [1]): Active
Activity (Rattus norvegicus [8]): Dose-dependent effect
ED50 (Rattus norvegicus [8]; 1.5 h): 0.28 mg/kg
selectivity ratio [9]: 133
ED50 (Mus musculus): 0.19 mg/kg
